{"data": "Assay results collected from several papers", "rep papain-like protease": "Replicase polyprotein 1ab, papain-like protease (rep, Porcine epidemic diarrhea virus, UniProt P0C6Y4)", "IPMK": "Inositol polyphosphate multikinase (IPMK, Homo sapiens, UniProt Q8NFU5)", "PTGS1": "Prostaglandin G/H synthase 1 (PTGS1, Ovis aries, UniProt P05979)", "MAP2K2": "Dual specificity mitogen-activated protein kinase kinase 2 (MAP2K2, Homo sapiens, UniProt P36507)", "rep main protease": "Replicase polyprotein 1ab, main protease (rep, Porcine epidemic diarrhea virus, UniProt P0C6Y4)", "ALDH3A1": "Aldehyde dehydrogenase, dimeric NADP-preferring (ALDH3A1, Homo sapiens, UniProt P30838)", "note": "Each line is one published result; the experiments were not run side by side."}
{"Compound": "O=C(NCc1cc(O)c(O)c(Br)c1)c1ccc(Cl)c(F)c1", "target": "rep papain-like protease", "test": "enzyme activity, inhibitor, FRET", "IC50": "7.22 µM"}
{"Compound": "COc1cccc(CNc2nc(NC3CCN(Cc4ccccc4)CC3)c3nc[nH]c3n2)c1", "target": "IPMK", "test": "enzyme activity, inhibitor", "IC50": "2 µM"}
{"Compound": "COc1cc(C=NNC(=O)c2cc(-c3ccccc3)n(-c3ccc(S(N)(=O)=O)cc3)n2)cc(OC)c1OC", "target": "PTGS1", "test": "enzyme activity, inhibitor", "IC50": "7.21 µM"}
{"Compound": "O=C1NC(=O)c2c1c(-c1ccccc1Cl)cc1[nH]c3ccc(O)cc3c21", "target": "Serine/threonine-protein kinase WNK3 (WNK3, Homo sapiens, UniProt Q9BYP7)", "test": "enzyme activity, inhibitor", "IC50": "1.49 µM"}
{"Compound": "COc1ccc(N2CCN(Cc3cn4c(-c5ccc(Br)cc5)nnc4s3)CC2)cc1", "target": "Aifm2 (Mus musculus, UniProt Q8BUE4, L360F)", "test": "enzyme activity, inhibitor, absorbance", "IC50": "~0.518 µM"}
{"Compound": "CC#CC(=O)N1CC[C@@H](n2c(=O)n(-c3ccc(Oc4ccccc4)cc3)c3c(N)ncnc32)C1", "target": "MAP2K2", "test": "enzyme activity, inhibitor", "IC50": "> 5 µM"}
{"Compound": "NS(=O)(=O)c1ccc(-n2nc(C(=O)NN=Cc3ccccc3O)cc2-c2ccccc2)cc1", "target": "PTGS1", "test": "enzyme activity, inhibitor", "IC50": "3.91 µM"}
{"Compound": "O=C(COC(=O)c1ccccc1Nc1cccc(C(F)(F)F)c1)Nc1ccc(F)cc1", "target": "PTGS1", "test": "enzyme activity, inhibitor", "IC50": "151 µM"}
{"Compound": "NC(=O)c1nnn(Cc2cc(Cl)c(C(=O)c3ccc(Cl)cc3)c(Cl)c2)c1N", "target": "D(1A) dopamine receptor (DRD1, Homo sapiens, UniProt P21728)", "test": "cAMP, antagonist", "IC50": "7.98 µM"}
{"Compound": "COc1cc(CNC(=O)c2ccccc2C)cc(Br)c1OC", "target": "rep main protease", "test": "enzyme activity, inhibitor, FRET", "IC50": "6.79 µM"}
{"Compound": "COc1nc2ccc(Br)cc2cc1[C@@H](c1ccccc1)[C@@](O)(CCN(C)C)c1cccc2ccccc12", "target": "ALDH3A1", "test": "enzyme activity, inhibitor, fluorescence", "IC50": "< 10 µM"}
{"Compound": "Cn1c(C(=O)NCc2cc(O)c(O)c(Br)c2)cc2ccccc21", "target": "rep papain-like protease", "test": "enzyme activity, inhibitor, FRET", "IC50": "8.08 µM"}
{"Compound": "COCCNc1nc(NCc2cccc(C(=O)Nc3ccc(OC)cc3)c2)nc2[nH]cnc12", "target": "IPMK", "test": "enzyme activity, inhibitor", "IC50": "63 µM"}
{"Compound": "NS(=O)(=O)c1ccc(-n2nc(C(=O)NN3C(=O)CCC3=O)cc2-c2ccccc2)cc1", "target": "PTGS1", "test": "enzyme activity, inhibitor", "IC50": "7.57 µM"}
{"Compound": "COc1ccc(C(=O)NCc2cc(O)c(O)c(Br)c2)cc1", "target": "rep papain-like protease", "test": "enzyme activity, inhibitor, FRET", "IC50": "2.46 µM"}
{"Compound": "CC#CC(=O)N[C@H]1CCCN(c2c(F)cc(C(N)=O)c3[nH]c(C)c(C)c23)C1", "target": "MAP2K2", "test": "enzyme activity, inhibitor", "IC50": "> 5 µM"}
{"Compound": "NS(=O)(=O)c1ccc(-n2nc(-c3nnc(S)o3)cc2-c2ccccc2)cc1", "target": "PTGS1", "test": "enzyme activity, inhibitor", "IC50": "7.78 µM"}
{"Compound": "COCCNc1nc(NCc2cccc(C(=O)Oc3ccc(OC)cc3)c2)nc2[nH]cnc12", "target": "IPMK", "test": "enzyme activity, inhibitor", "IC50": "14 µM"}
{"Compound": "Cc1ccc(S(=O)(=O)[N](Nc2ccc([N+](=O)[O-])cc2[N+](=O)[O-])[Sn]([Cl])[Cl])cc1", "target": "PTGS1", "test": "enzyme activity, inhibitor", "IC50": "45.9 µM"}
{"Compound": "N=C(N)c1ccc2nc(-c3cc(CC(=O)N[C@@H](CC(=O)O)C(=O)O)cc(-c4cc(S(N)(=O)=O)ccc4O)c3O)[nH]c2c1", "target": "Coagulation factor VII (F7, Homo sapiens, UniProt P08709)", "test": "enzyme activity, inhibitor", "IC50": "0.035 µM"}
{"Compound": "CCC(C(=O)NCc1cc(O)c(O)c(Br)c1)c1ccccc1 (stereo not shown)", "target": "rep papain-like protease", "test": "enzyme activity, inhibitor, FRET", "IC50": "10.6 µM"}
{"Compound": "Nc1ncnc2c1ncn2[C@@H]1C(F)=C(CO)[C@@H](O)[C@H]1O", "target": "Adenosylhomocysteinase (AHCY, Homo sapiens, UniProt P23526)", "test": "enzyme activity, inhibitor", "IC50": "0.15 µM"}
{"Compound": "COc1ccc(C(=O)NCc2cc(Br)c(OC)c(OC)c2)cc1", "target": "rep main protease", "test": "enzyme activity, inhibitor, FRET", "IC50": "5.19 µM"}
{"Compound": "COc1cc(NC(=O)c2cnn(-c3ccc([N+](=O)[O-])cc3)c2C(F)(F)F)cc(OC)c1OC", "target": "PTGS1", "test": "enzyme activity, inhibitor", "IC50": "4.51 µM"}
{"Compound": "O=C(NCc1cc(O)c(O)c(Br)c1)c1nccs1", "target": "rep papain-like protease", "test": "enzyme activity, inhibitor, FRET", "IC50": "4.1 µM"}
{"Compound": "CC(C)N(CCC(=O)c1ccc2ccccc2c1)Cc1ccccc1", "target": "ALDH3A1", "test": "enzyme activity, inhibitor, fluorescence", "IC50": "< 10 µM"}
{"Compound": "CC(=O)Oc1cccc(C(=O)NCc2cc(O)c(O)c(Br)c2)c1C", "target": "rep papain-like protease", "test": "enzyme activity, inhibitor, FRET", "IC50": "2.76 µM"}
{"Compound": "NS(=O)(=O)c1ccc(-n2nc(C(=O)NN3C(=O)c4ccccc4C3=O)cc2-c2ccccc2)cc1", "target": "PTGS1", "test": "enzyme activity, inhibitor", "IC50": "6.72 µM"}
